# Read-outs that look alike come from different tables or passages of the source. Marks after values point to notes of the source that are not given here.
# Assays:
# [1] = Identification of albiflorin metabolites in vivo; parameters: species or system ICR mice; settings: after albiflorin administration
# How it was run: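 Fecal metabolites were profiled by LC/MSn-IT-TOF. Feces were extracted with methanol (1/10, g/mL) by ultrasound for 30 min and centrifuged 10 min at 21100 ×g; 20 μL of supernatant was injected. Separation used a C18 column (250 × 4.6 mm, 5 μm) with a water/0.5% formic acid–methanol gradient at 0.8 mL/min over 45 min. Brain was sampled 2 h after oral dosing at 14 mg/kg, with analytes quantified by HPLC-MS/MS.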
# [2] = test system: reserpine-induced acute depression model mice; test: Out-circle rate in reserpine-induced acute depression model; type: in vivo, ICR mice; settings: 7 days, in 15 s, model 20.0
# [3] = test system: reserpine-induced acute depression model mice; test: Degree of ptosis in reserpine-induced acute depression model; type: in vivo, ICR mice; settings: 7 days, 1 h after reserpine, scale 0-4, model 2.7
# [4] = test system: reserpine-induced acute depression model mice; test: Body temperature in reserpine-induced acute depression model; type: in vivo, ICR mice; settings: 7 days, 4 h after reserpine, model 34.55±0.25
# [5] = test system: reserpine-induced acute depression model mice; test: Tail suspension test in reserpine-induced acute depression model; type: in vivo, ICR mice; settings: model group 140.6 ± 13.6 s
# [6] = test system: carboxylesterase of the gut microbiota; type: biochemical, SD rats; settings: without inhibitor 100%
# How it was run: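 Carboxylesterase inhibitor BNPP (0.3, 0.9 or 3 mM) was added together with test compound (final 1 mg/mL) to pre-incubated pooled SD rat colon-content cultures. Incubation was anaerobic (N2) at 37 °C. Conversion was followed by C18 LC/MSn-IT-TOF.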
# [7] = molecular target: D-amino acid oxidase (DAAO) (Mus musculus, UniProt P18894); test: DAAO activity in mouse brain homogenate; type: biochemical, ICR mice; settings: 5 and 10 μg/mL, 30 min at 37 °C
# How it was run: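 Brains from ten ICR mice, killed by cervical dislocation, were rinsed in saline, blotted, weighed and homogenized in 2 volumes (v/w) saline. Test compounds at final 5 or 10 μg/mL were added and incubated 30 min at 37 °C. DAAO activity was measured by ELISA kit.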
# [8] = test system: chronic stress-induced depression model rats; test: Sugar preference test in chronic stress-induced depression model; type: in vivo, SD rats; settings: 14 mg/kg orally, 14 days
# How it was run: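 SD rats were exposed to multiple alternating stressors for 8 weeks; there were 6 groups of 10, including an unstressed control. Treatment lasted 14 days, and PGF rats stayed on antibiotics throughout. Sugar preference was tested on days 0 and 14. Data are mean ± standard deviation, analysed by two-way ANOVA and t-test.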
# [9] = test system: D-amino acid oxidase (DAAO); test: D-serine oxidation by pure DAAO in vitro; type: biochemical; settings: 89 μM, 15 min at 37 °C; control 13%
# Sequence of D-amino acid oxidase (DAAO) (Mus musculus, UniProt P18894) (P18894 whole entry): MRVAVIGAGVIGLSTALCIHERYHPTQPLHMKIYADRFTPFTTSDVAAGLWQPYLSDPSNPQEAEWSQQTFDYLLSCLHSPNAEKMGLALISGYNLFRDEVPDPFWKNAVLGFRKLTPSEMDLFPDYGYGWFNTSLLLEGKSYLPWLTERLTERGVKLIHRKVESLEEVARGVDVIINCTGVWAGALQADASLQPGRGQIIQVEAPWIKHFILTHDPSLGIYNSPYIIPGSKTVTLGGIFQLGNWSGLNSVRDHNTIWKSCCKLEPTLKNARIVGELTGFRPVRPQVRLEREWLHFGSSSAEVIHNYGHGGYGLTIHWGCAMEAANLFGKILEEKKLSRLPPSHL
compound,measurement,setting,value
glucuronic acid-conjugated albiflorin [M3],Where the metabolite was detected in mice,[1],only detected in the feces
"CNCCC(Oc1ccc(C(F)(F)F)cc1)c1ccccc1 (stereo not shown) [fluoxetine, reference compound]",Rate of out-circle,[2]; 10 mg/kg,60.0%
same,Mean score of ptosis,[3]; 10 mg/kg,1.4 ^*
same,Body temperature,[4]; 10 mg/kg,35.31±0.26 ºC
same,Immobility time in tail suspension test,[5]; 10 mg/kg for 7 days,76.0 ± 17.8 s
"O=[N+]([O-])c1ccc(OP(=O)(O)Oc2ccc([N+](=O)[O-])cc2)cc1 [BNPP, bis-p-nitrophenyl phosphate]",Albiflorin conversion rate in presence of inhibitor,[6]; BNPP 0.3 mM,82.7%
same,Albiflorin conversion rate in presence of inhibitor,[6]; BNPP 0.9 mM,51.5%
same,Albiflorin conversion rate in presence of inhibitor,[6]; BNPP 3 mM,11.3%
hydroxylalbiflorin [M1],Where the metabolite was detected in mice,[1],only detected in the feces
"O=C(O)c1ccccc1 [benzoic acid, Benzoic acid]",Activity of DAAO in brain homogenate,[7],significantly inhibit
same,Where the metabolite was detected in mice,[1],"detected in plasma, feces and brain"
same,Rate of out-circle,[2]; 14 mg/kg,70.0 ^* %
same,Sugar preference values vs depression group,[8],significantly higher
same,Mean score of ptosis,[3]; 14 mg/kg,1.7 ^*
same,Body temperature,[4]; 14 mg/kg,35.23±0.40 ºC
same,Immobility time in tail suspension test,[5]; 14 mg/kg for 7 days,99.5 ± 10.1 s
same,D-serine in DAAO system (%),[9],32%
dihydroxylalbiflorin [M2],Where the metabolite was detected in mice,[1],only detected in the feces
"Cc1cc(C(=O)O)n[nH]1 [AS057278, reference compound]",D-serine in DAAO system (%),[9],38%

# Reference: paper PMC6299426 (Theranostics, 2018)
